Reference: PMC3374645 (European Journal of Pharmaceutical Sciences, 2012)
Converted amounts (≈) assume the structure as drawn. Read-outs that look alike come from different tables or passages of the source.

Assays:
Caco-2 monolayers = assay: Bidirectional permeability in Caco-2 monolayers; assay type: in vitro ADME
[1] = 2008, cited from earlier work
[2] = comparison value, no reference given; cited from earlier work
[3] = Three-compartment model fit after i.v. administration; assay type: in vivo, Sprague–Dawley rats; conditions: rat, i.v. 5.0 mg/kg
Summary of the method: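 Rats received a tail-vein injection of 5.0 mg/kg in ethanol/TPGS/water vehicle. Plasma was taken from 0.017 to 24 h and assayed by HPLC. Concentration–time data were fitted by generalized least squares to three-compartment mass-balance differential equations, seeded with noncompartmental estimates. Parameters are reported with CV%; Vss was taken as the sum of the compartment volumes.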

[4] = Noncompartmental pharmacokinetics after oral administration; assay type: in vivo, Sprague–Dawley rats; conditions: rat
Summary of the method: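 Male Sprague–Dawley rats (240–350 g, n = 5/group) were fasted overnight and gavaged with 2% (w/v) test compound in ethanol/TPGS/water. Tail-vein plasma was sampled predose and 0.25–24 h, precipitated with acetonitrile, and run on C18 HPLC at 242 nm (nimesulide internal standard; 0.05–8.00 μg/mL calibration). Per-rat SHAM analysis used log-trapezoidal AUC, with CL = Dose/AUC.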

[5] = Saturation solubility, shake-flask in buffers, HPLC; assay type: physicochemical
Summary of the method: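 Shake-flask method: excess test compound was placed in 1.0 mL citrate, HEPES or phosphate buffer at pH 2.0–8.0 and shaken 24 h at 25.0 ± 0.1 °C, 1500 rpm. Suspensions then stood unshaken overnight before centrifugation. Supernatants were filtered (0.1 µm) and measured by reverse-phase C18 HPLC at 242 nm.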

[6] = Partition coefficient in octanol:water system; assay type: physicochemical; conditions: pH 7.0
Summary of the method: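 Test compound (1.0 mg) was added to 4.0 mL of a 1:1 octanol:water mixture at pH 7.0 and shaken vigorously for 30 min. Phases were separated by centrifugation, passed through 0.1 µm filters and quantified by reverse-phase C18 HPLC (90% acetonitrile, 242 nm).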

[7] = Simultaneous three-compartment model fit of i.v. and oral data; assay type: in vivo, Sprague–Dawley rats; conditions: rat
Summary of the method: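 Pooled i.v. (5.0 mg/kg) and oral (20, 40, 60 mg/kg gavage) rat plasma data were fitted simultaneously by generalized least squares with variance error models. The structural model had three compartments with combined zero-order/Michaelis–Menten limited systemic uptake. Models were discriminated by goodness-of-fit plots, residuals, SE, CV%, CI95% and lowest AIC.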

[8] = Parallel artificial membrane permeability assay; assay type: in vitro ADME; conditions: PAMPA, pH 7.4, 4 h

Lucifer Yellow [reference compound]
mean permeability of paracellular control (Caco-2 monolayers; Caco-2 monolayer integrity control): < 0.15 ×10⁻⁶ cm/s

c1ccc2c(Cc3c[nH]c4ccccc34)c[nH]c2c1 [DIM, 3,3′-diindolylmethane]
Cmax ([1]; single 100 mg dose ref Reed et al.): 32 ng/mL | Cmax ([1]; single 200 mg dose ref Reed et al.): 104 ng/mL | Cmax ([1]; single 300 mg dose ref Reed et al.): 108 ng/mL | Log K0/w [2]: ≈ 4.0

c1ccc(-c2ccc(C(c3c[nH]c4ccccc34)c3c[nH]c4ccccc34)cc2)cc1 [DIM-P, DIM-C-pPhC6H5]
apparent distributional phase [3]: < 2 h | VSS ([3]; secondary parameter): 0.68285 L/kg | t1/2 ([3]; secondary parameter): 10.653 h | CLC ([3]; three compartment model): 0.74 mL/min/kg | CLd1 ([3]; three compartment model): 0.56 mL/min/kg | CLd2 ([3]; three compartment model): 0.29 mL/min/kg | V1 ([3]; three compartment model): 0.64098 L/kg | V2 ([3]; three compartment model): 0.02822 L/kg | VC ([3]; three compartment model): 0.01365 L/kg | AUC0–24h /Dose ([4]; oral 20 mg/kg): 2.28 ± 0.46 (min/L) *10^−3 | AUMC0–24h ([4]; oral 20 mg/kg): 250.45 ± 62.42 μg × min^2/mL | AUMC0–24h/Dose ([4]; oral 20 mg/kg): 0.012 ± 0.003 min^2/mL | CL ([4]; oral 20 mg/kg): 0.8652 ± 0.0648 mL/min/kg | Cmax ([4]; oral 20 mg/kg): 7210 ± 1190 ng/mL | Cmax/dose ([4]; oral 20 mg/kg): 0.36 ± 0.06 | FBIO (absolute bioavailability) ([4]; oral 20 mg/kg): 0.13 ± 0.03 | MRT ([4]; oral 20 mg/kg): 5.47 ± 0.64 h | Terminal t1/2 ([4]; oral 20 mg/kg): 6.91 ± 3.84 h | Vss ([4]; oral 20 mg/kg): 0.49979 ± 0.223605 L/kg | time of maximum plasma level ([4]; oral 20 mg/kg): 2 h | AUMC0–24h ([4]; oral 40 mg/kg): 548.85 ± 207.09 μg × min^2/mL | AUMC0–24h/Dose ([4]; oral 40 mg/kg): 0.014 ± 0.005 min^2/mL | CL ([4]; oral 40 mg/kg): 0.8315 ± 0.0753 mL/min/kg | Cmax ([4]; oral 40 mg/kg): 11270 ± 1040 ng/mL | Cmax/dose ([4]; oral 40 mg/kg): 0.28 ± 0.03 | FBIO (absolute bioavailability) ([4]; oral 40 mg/kg): 0.12 ± 0.03 | MRT ([4]; oral 40 mg/kg): 6.29 ± 1.14 h | Terminal t1/2 ([4]; oral 40 mg/kg): 7.86 ± 3.12 h | Vss ([4]; oral 40 mg/kg): 0.54861 ± 0.16478 L/kg | time of maximum plasma level ([4]; oral 40 mg/kg): 2 h | AUC0–24h /Dose ([4]; oral 60 mg/kg): 2.32 ± 0.46 (min/L) *10^−3 | AUMC0–24h ([4]; oral 60 mg/kg): 912.16 ± 299.02 μg × min^2/mL | AUMC0–24h/Dose ([4]; oral 60 mg/kg): 0.015 ± 0.005 min^2/mL | CL ([4]; oral 60 mg/kg): 0.8397 ± 0.0582 mL/min/kg | Cmax ([4]; oral 60 mg/kg): 17860 ± 1620 ng/mL | Cmax/dose ([4]; oral 60 mg/kg): 0.30 ± 0.03 | FBIO (absolute bioavailability) ([4]; oral 60 mg/kg): 0.13 ± 0.03 | MRT ([4]; oral 60 mg/kg): 6.43 ± 0.81 h | Terminal t1/2 ([4]; oral 60 mg/kg): 7.60 ± 2.34 h | Vss ([4]; oral 60 mg/kg): 0.54239 ± 0.12804 L/kg | time of maximum plasma level ([4]; oral 60 mg/kg): 3 h | absolute bioavailability ([4]; oral, as stated in abstract): 0.13 ± 0.06 | aqueous solubility ([5]; pH 2.0, 25 °C, 24 h shake-flask): 0.28 ± 0.03 µg/mL (≈ 0.703 µM) | maximum aqueous solubility ([5]; pH 8.0, 25 °C, 24 h shake-flask): 0.73 ± 0.09 µg/mL | overall solubility ([5]; pH range 2–8): less than 1.0 μg/mL | experimental Log K0/w [6]: 6.79 ± 0.12 and ≈ 7.0 | Peff A–B (Caco-2 monolayers; Caco-2, apical pH 5): 0.34 ± 0.06 × 10^−6 cm/s | Peff B–A (Caco-2 monolayers; Caco-2, apical pH 5): 0.53 ± 0.08 × 10^−6 cm/s | Peff A–B (Caco-2 monolayers; Caco-2, apical pH 5.8): 0.33 ± 0.07 × 10^−6 cm/s | Peff B–A (Caco-2 monolayers; Caco-2, apical pH 5.8): 0.50 ± 0.06 × 10^−6 cm/s | Peff A–B (Caco-2 monolayers; Caco-2, apical pH 6.8): 0.35 ± 0.06 × 10^−6 cm/s | Peff B–A (Caco-2 monolayers; Caco-2, apical pH 6.8): 0.52 ± 0.07 × 10^−6 cm/s | average Peff, B–A (Caco-2 monolayers; Caco-2, basolateral to apical, average): 0.51 ± 0.09 × 10^−6 cm/s | absorptive (A–B) versus secretive (B–A) transport (Caco-2 monolayers; bidirectional Caco-2, no active efflux): nearly unity | Biopharmaceutics Classification System (BCS) class (Caco-2 monolayers; from low solubility and low permeability): Class IV | zero-order absorption site access rate ([7]; oral 20 mg/kg): 14 mg/h/kg | zero-order absorption site access rate ([7]; oral 40 mg/kg): 28 mg/h/kg | zero-order absorption site access rate ([7]; oral 60 mg/kg): 42 mg/h/kg | CLC ([7]; simultaneous fit i.v. 5.0 and oral 20, 40, 60 mg/kg): 0.77 mL/min/kg | Abmax (maximum absorption rate at saturation) ([7]; simultaneous fit i.v. and oral): 60.65 µg/min/kg | CLd1 ([7]; simultaneous fit i.v. and oral): 0.606 mL/min/kg | CLd2 ([7]; simultaneous fit i.v. and oral): 0.319 mL/min/kg | FBIO ([7]; simultaneous fit i.v. and oral): 0.126 | SD50 (amount of drug at the absorption site at 50% saturation) ([7]; simultaneous fit i.v. and oral): 8.6797 mg/kg | Tsite (time required for drug to reach absorption site) ([7]; simultaneous fit i.v. and oral): 85.20 min | V1 ([7]; simultaneous fit i.v. and oral): 0.64606 L/kg | V2 ([7]; simultaneous fit i.v. and oral): 0.0285 L/kg | VC ([7]; simultaneous fit i.v. and oral): 0.0139 L/kg | donor-to-receptor apparent permeability (Papp) ([8]; stirred water layer): 2.69 ± 0.08 × 10^−6 cm/s | donor-to-receptor apparent permeability (Papp) ([8]; unstirred water layer): 0.58 ± 0.07 × 10^−6 cm/s
